Measurements as given in PMC3114641 (ACS medicinal chemistry letters, 2011).
Where two headings read alike, the source gives them in different places. Values belong to the molecule of their own block, whether it stands above or below them.

Columns and labels:
[1] = target: T1, chicken riboflavin binding protein (RfBP) (Gallus gallus, UniProt P02752); test: Isothermal titration calorimetry; conditions: ITC; for KD: KD = 1/KA
T1 sequence (P02752 18-238): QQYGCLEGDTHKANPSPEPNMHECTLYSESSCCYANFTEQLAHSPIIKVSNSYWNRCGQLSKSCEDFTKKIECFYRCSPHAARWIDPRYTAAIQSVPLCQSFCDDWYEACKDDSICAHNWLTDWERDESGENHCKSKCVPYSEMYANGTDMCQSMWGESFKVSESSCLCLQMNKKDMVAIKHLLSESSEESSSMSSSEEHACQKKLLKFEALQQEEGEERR

RfBP [2] = target: T2, RfBP (Gallus gallus, UniProt P02752); test: SPR direct binding of RfBP to ligand 1 immobilized on CM5 sensor chip; parameters: species or system chicken
T2 sequence (P02752 18-238): T1 sequence (P02752 18-238)
Outline: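 Chicken RfBP was injected at 33.0 to 3.70 μM in HBS-EP buffer (pH 7.4) over a CM5 chip with an immobilized riboflavin-linker conjugate. Sensorgrams were fitted globally to a 1:1 Langmuir model to give kon and koff, and KD was derived from these kinetics. KD was also obtained by Scatchard analysis of bound RfBP against RfBP concentration.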

RfBP [3] = target: T2, RfBP; test: SPR solution competition: inhibition of RfBP adsorption to RF; assay type: binding, chicken
RfBP [4] = conditions: fluorescence quenching, cited from earlier work
[5] = PBS pH 7.4, 25°C, calculated estimate
[6] = PBS pH 7.4, 25°C, calculated estimate (Table 2)
[7] = 0.1M NaAc pH 4.0, 25°C, calculated estimate
[8] = 0.1M Phosphate pH 7.4, 25°C, calculated estimate
[9] = 0.1M Tris pH 9.0, 25°C, calculated estimate

SMILES: OCCN1CCN(CCCN2c3ccccc3Sc3ccc(Cl)cc32)CC1 [Perphenazine, perphenazine]
binding affinity towards the RfBP [1]: no binding affinity
KD ([1]; PBS pH 7.4, 25°C): No Binding Observed

SMILES: Cc1cc2nc3c(=O)[nH]c(=O)nc-3n(C)c2cc1C [Lumiflavin, lumiflavin]
n (binding stoichiometry) ([1]; PBS pH 7.4, 25°C): 1.08 ±0.07
ΔH ([1]; PBS pH 7.4, 25°C): -11.5 ± 1.72 kcal/mol
ΔG [1, 5]: -9.85 kcal/mol
ΔS [1, 6]: −0.02 kJ mol^−1 K^−1

SMILES: CN(C)CCCN1c2ccccc2Sc2ccc(Cl)cc21 [Chlorpromazine, chlorpromazine]
binding affinity towards the RfBP [1]: no binding affinity
KD ([1]; PBS pH 7.4, 25°C): No Binding Observed

More lines, main results first:

Kd (RfBP [2]): 14500 nM
koff (RfBP [2]): 0.00149 s⁻¹
kon (RfBP [2]): 103 M⁻¹ s⁻¹
inhibition of RfBP adsorption to the surface (RfBP [3]; RfBP 11.1 µM, ligand concentrations above ~500 µM): approximately 90%
SMILES: Cc1cc2nc3c(=O)n(CC(=O)NCCCN)c(=O)nc-3n(C[C@H](O)[C@H](O)[C@H](O)CO)c2cc1C [compound 1]

n (binding stoichiometry) ([1]; 0.1M NaAc pH 4.0, 25°C): 0.70±0.04
ΔH ([1]; 0.1M NaAc pH 4.0, 25°C): -24.07 ± 2.49 kcal/mol
ΔG [1, 7]: -9.99 kcal/mol
ΔS [1, 7]: -0.0478 kcal/mol
n (binding stoichiometry) ([1]; 0.1M Phosphate pH 7.4, 25°C): 0.81±0.03
ΔH ([1]; 0.1M Phosphate pH 7.4, 25°C): -19.6 ± 1.36 kcal/mol
ΔG [1, 8]: -11.1 kcal/mol
ΔS [1, 8]: -0.0287 kcal/mol
n (binding stoichiometry) ([1]; 0.1M Tris pH 9.0, 25°C): 0.82±0.03
ΔH ([1]; 0.1M Tris pH 9.0, 25°C): -23.7 ± 2.15 kcal/mol
ΔG [1, 9]: -10.2 kcal/mol
ΔS [1, 9]: -0.0454 kcal/mol
n (binding stoichiometry) ([1]; PBS pH 7.4, 25°C): 0.78±0.02
ΔH ([1]; PBS pH 7.4, 25°C): -21.8 ± 1.36 kcal/mol
ΔG [1, 5]: -11.4 kcal/mol
ΔS ([1]; PBS pH 7.4, 25°C, calculated estimate (Table 1)): -0.0359 kcal/mol
ΔS [1, 6]: −0.15 kJ mol^−1 K^−1
inhibitory activity, fold more potent than N(3) derivative 1 (RfBP [3]; SPR Ki comparison): approximately 7 fold
SMILES: Cc1cc2nc3c(=O)[nH]c(=O)nc-3n(C[C@H](O)[C@H](O)[C@H](O)CO)c2cc1C [RF, riboflavin]
Kd (RfBP [4]; 0.01M phosphate buffer): 1.3 nM
Kd (RfBP [4]; 0.1 M phosphate buffer): 2 nM
